Screening results as filed in PubChem.
The sample as a whole holds a higher share of hits than the screen did.
UPR XBP1 act: adaptive UPR (XBP1) activation; CHO-XBP1 luciferase reporter, IRE1-XBP1 UPR activation, luminescence; percent of tunicamycin response, DMSO as zero; 330,000 tested, 0.33% active; activation, % at 20 µM; AID 463104;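 active = versus positive control, 20 µM dose yields 30% or more activation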
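Material: IRE1-XBP1 luciferase reporter CHO line / Quantity: one thousand reporter cells per well / Buffer or medium: F12 with 10% serum / Compound: 20 µM single concentration, DMSO 1% / Times: 6 h treatment, 37 °C / Detection: Steady-Glo luciferase glow luminescence, 10 min after reagent addition / Benchmarks: tunicamycin high, DMSO low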
CHOP inhibitor: inhibitors of CHOP induction in ER stress response; 220,000 tested, 3.8% active; inhibition, % at 10 µM; AID 2732; CHO-K1 CHOP-promoter luciferase, tunicamycin-induced, 15-18 h;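 active = compounds that reduced the stress-induced luciferase reporter signal by more than about 70% of percent inhibition, limit read from the data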
PvdQ acylase: blocks Pseudomonas aeruginosa PvdQ acylase activity | purified PvdQ acylase, fluorescence plate reader | inhibition, % at 10 µM | 340,000 tested, 0.063% active | AID 488965; in the data active = inhibition above about 30%, passing the limit was not always enough
CHOP UPR activ: activators of apoptotic arm of unfolded protein response (CHOP); CHO-CHOP luciferase reporter, UPR activation, luminescence; percent of tunicamycin response over DMSO baseline; activation, % at 10 µM; 330,000 tested, 0.34% active;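 active = at 10 µM dose, activation of 40% or more, normalized to positive control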
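assay system = CHO CHOP reporter cells | amount = 500 CHO-CHOP cells per well | buffer or medium = F12 with 10% FBS | incubation = 16-18 h cell attachment, then 6 h compound exposure, 37 °C | detection = luminescence read with Steady-Glo | read-out = percent activation relative to tunicamycin control | controls = tunicamycin high control, DMSO low control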
Numbers stand for hits; i = inactive; nt = not tested or not shown.

SMILES	UPR XBP1 act	CHOP inhibitor	PvdQ acylase	CHOP UPR activ
COc1ccc(C2=NO[C@@H]3[C@@H]4C[C@@H]([C@H]5C(=O)N(C)C(=O)[C@@H]45)[C@H]23)cc1	i	i	i	i
COc1cc(/C=N/NC(=O)COc2c(C)cc([N+](=O)[O-])cc2C)ccc1OC(=O)c1ccccc1Br	i	76	i	i
O=C1N/C(=C\c2ccc(N3CCOCC3)c(F)c2)C(=O)N1Cc1ccccc1	i	85	i	i
Cc1ccccc1C(=O)NC(=S)Nc1ccc(S(=O)(=O)N(C)c2ccccc2)cc1	i	76.9	i	i
CCOC(=O)c1nnn2c1nc(N1CCCCC1)c1ccccc12	i	i	i	i
CCCCCN1C=CC(=C2C(=O)c3ccccc3C2=O)C=C1	i	98	i	i
CCN1/C(=C/c2ccc3cc(C)ccc3[n+]2CC)Sc2cc(C)ccc21	nt	81.7	i	nt
O=C(NC1CCCCC1)NS(=O)(=O)c1ccc2c(c1)CCC2	nt	nt	i	nt
O=C(NC1CCCCCC1)C1CCC(CNS(=O)(=O)c2ccc(Br)s2)CC1 (stereo not given)	i	94.7	i	i
CCOc1ccc2oc(C(=O)OCC(=O)NC(=O)NC3CCCC3)c(C)c2c1	i	73	i	i
CC(C)N(C)S(=O)(=O)c1ccc(NC(=O)C2=COCCO2)cc1	i	nt	i	i
CCOC(=O)c1ccccc1NC(=O)c1cccs1	i	91.5	i	i
CCn1cc(Cl)c(C(=O)N2N=C3/C(=C/c4cccs4)CCCC3C2c2cccs2)n1 (stereo not given)	i	83	i	i
CCOC(=O)CS(=O)(=O)c1nc(-c2ccccc2)cc(C(F)(F)F)n1	i	nt	i	i
CCOC(=O)C1=C(C)Nc2nnnn2C1c1ccccc1Cl (stereo not given)	i	i	i	i
COC(C[C@@H](O)C[C@H](O)COCc1ccccc1)OC	i	i	i	i
Cc1oc2c(c1C(=O)O)C(=O)c1ccccc1C2=O	i	i	i	i
O=[N+]([O-])c1cccc(-c2ccc(/C=N/Nc3nc(N4CCCCC4)nc(N4CCCCC4)n3)o2)c1	i	i	i	i
Oc1ccccc1C1Nc2cccc3cccc(c23)N1	i	i	i	i
Cn1c(SCc2cccc([N+](=O)[O-])c2)nc2c(c1=O)SCC2	i	75	i	i
O=S(=O)(N1CCCCC1)N1CCN(CC(O)COc2ccc3cc(Br)ccc3c2)CC1 (stereo not given)	i	87	i	i
Cc1ccc(-c2cc(C(=O)OCC(=O)Nc3ncc(C(F)(F)F)cc3Cl)c3ccccc3n2)cc1	i	82.6	i	i
Cc1cc(Oc2ccc(C#N)cc2)nc(NCc2ccccc2)n1	i	76.7	i	i
Cc1ccc(N2CCN(c3ccc(C)cc3)C2c2cccnc2)cc1	i	76	i	i
O=C(c1ccc(Cl)c(Cl)c1)N(Cc1ccco1)c1ccc(O)cc1	i	87	i	i
SMILES	UPR XBP1 act	CHOP inhibitor	PvdQ acylase	CHOP UPR activ
CC(C)c1ccc2c(c1)CC[C@H]1[C@](C)(CN)CCC[C@]21C	nt	nt	i	nt
CCCOc1ccc(/C=N/NC(=O)C2CCCN2S(=O)(=O)c2ccc(Cl)cc2)cc1 (stereo not given)	i	i	i	i
CCN1C(=NCCc2c[nH]c3ccccc23)N[C@@H](c2ccccc2)[C@H](C(=O)OC)[C@H]1C	i	nt	i	i
Cc1cc(O)ccc1NC(=O)c1ccccc1	i	i	i	i
CC(C)(C)c1ccc(-c2nc(-c3ccncc3)no2)cc1	i	81.9	i	i
COc1ccc(-c2nc(CSCC(=O)NCc3ccc4c(c3)OCO4)c(C)o2)cc1	i	80	i	i
Cc1ccccc1C(=O)Nc1sc2c(c1C(=O)O)CCC2	i	85	i	i
CCCN(CC(=O)Nc1cccc(S(N)(=O)=O)c1)CC(=O)Nc1ccc(F)c(F)c1F	i	i	i	i
COc1ccc(C(=O)Nc2ccc(S(=O)(=O)Nc3nccc(C)n3)cc2)cc1[N+](=O)[O-]	i	nt	i	i
O=c1cc(N2CCN(c3cccc(Cl)c3)CC2)[nH]c(=O)n1C1CCCCC1	i	74.0	i	i
OC(CN1CCN(c2ccccc2)CC1)Cn1c2ccccc2c2ccccc21 (stereo not given)	i	80.2	i	i
O=C(C1CC(=O)N(C2CCCC2)C1)N1CCN(c2cccc(Cl)c2)CC1 (stereo not given)	i	nt	i	i
CCC(C)(C)c1ccc(OCCCC[n+]2cccc(C)c2C)c(C(C)(C)CC)c1	i	78.5	i	i
CC(=O)Nc1ccc(C2=CC(=O)C[C@H](c3ccc(Cl)cc3)C2)cc1	i	nt	i	i
COc1ccc(N2C(=NC(=O)C3CC3)SC3CS(=O)(=O)CC32)cc1Cl (stereo not given)	i	nt	i	i
COc1cccc(NC(=O)Nc2ccc(Cc3ccncc3)cc2)c1	i	70	i	i
Cc1ccc(C)c(NC(=S)N2CCC(NC(=O)c3cccc(F)c3)CC2)c1	i	nt	i	i
CCC(=O)n1nc(NCc2ccccc2OC)nc1NCc1ccccc1OC	i	76	i	i
